In test [1] the target is T1, Adenosine receptor A1 (Bos taurus, UniProt P28190).
T1 sequence (P28190 whole entry): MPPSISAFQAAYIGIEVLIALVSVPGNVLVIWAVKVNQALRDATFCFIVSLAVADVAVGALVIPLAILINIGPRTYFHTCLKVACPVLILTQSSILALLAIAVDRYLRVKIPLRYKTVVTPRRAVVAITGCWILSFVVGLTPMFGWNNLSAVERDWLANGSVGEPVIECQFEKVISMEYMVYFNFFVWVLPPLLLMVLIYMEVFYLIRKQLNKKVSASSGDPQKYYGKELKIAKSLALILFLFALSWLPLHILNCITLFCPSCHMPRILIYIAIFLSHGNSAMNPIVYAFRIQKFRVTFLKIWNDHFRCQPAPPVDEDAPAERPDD
The test is described as follows: Affinity for Adenosine A1 receptor using [125I]APNEA in calf brain. The essentials: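 Bovine cerebral cortex membranes were pretreated with adenosine deaminase (0.5 unit/mL, 20 min, 37 °C). Membranes (40 µg) were incubated with 125I-APNEA and competitor for 1 h at 37 °C. Separation was by dilution in cold Tris-HCl/MgCl2/EDTA buffer, pH 8.26, with 0.02% Chaps, then glass-filter filtration and gamma counting. Nonspecific binding was defined with 10⁻⁵ M (R)-PIA.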

In test [2] the target is T2, Adenosine receptor A1 (Rattus norvegicus, UniProt P25099).
T2 sequence (P25099 whole entry): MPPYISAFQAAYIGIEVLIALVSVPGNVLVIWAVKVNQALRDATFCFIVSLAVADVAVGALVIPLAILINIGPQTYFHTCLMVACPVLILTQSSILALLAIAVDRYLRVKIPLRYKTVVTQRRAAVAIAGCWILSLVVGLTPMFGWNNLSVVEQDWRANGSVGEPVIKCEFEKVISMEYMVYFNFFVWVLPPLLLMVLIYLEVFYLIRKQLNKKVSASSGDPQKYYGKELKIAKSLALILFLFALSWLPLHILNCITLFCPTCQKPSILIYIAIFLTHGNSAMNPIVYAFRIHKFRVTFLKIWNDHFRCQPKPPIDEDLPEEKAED
The test is described as follows: Affinity for A1 adenosine receptor using [3H]-N6 -(phenylisopropyl)-adenosine (R)-[3H]-PIA in rat brain. The format is tissue-based. The method, boiled down:
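Rat cerebral cortex membranes pretreated with adenosine deaminase (0.5 unit/mL, 20 min, 37 °C). Competition against 1 nM (R)-[3H]PIA over a range of ligand concentrations, in triplicate, in at least three experiments. […] For irreversible ligands the value is an apparent Ki.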

Test [3] has as its target T3, Adenosine receptor A1 (Rattus norvegicus) (UniProt P25099).
T3 sequence (whole entry): T2 sequence (P25099 whole entry)
The test is described as follows: Percentage inhibition of [125I]APNEA binding to adenosine A1 receptor from rat brain after 45 min incubation at 500 nM. The method, boiled down:
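Adenosine deaminase-treated rat cerebral cortex membranes were exposed to the ligand for 45 min at 37 °C. They were washed three times, held in buffer with 10⁻⁴ M IBMX for 18 h at 25 °C, washed and re-treated with deaminase. Residual sites were measured by 125I-APNEA saturation (0.1–2.5 nM) against untreated membranes carried through the same procedure.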

For test [4], the target named is T3, Adenosine receptor A1 (Rattus norvegicus). The test is described as follows: (§1) Percentage inhibition of [125I]APNEA binding to adenosine A1 receptor from rat brain after 45 min incubation at 1 nM. The essentials: (§2)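 Rat cerebral cortex membranes pretreated with adenosine deaminase (0.5 unit/mL, 20 min, 37 °C). Incubated with ligand at the stated concentration for 45 min at 37 °C, then washed three times in Tris/MgCl2/EDTA buffer pH 8.26 with 0.02% Chaps. Then 10⁻⁴ M IBMX for 18 h at 25 °C, washed twice and deaminase-treated again. Untreated membranes went through every step as controls.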

Test [5] has the same target. The test is described as follows: Percentage inhibition of [125I]APNEA binding to Adenosine A1 receptor from rat brain after 45 min incubation at 10 nM. The essentials:
as §2

Test [6] addresses T4, Adenosine receptors; A1 & A2 (Rattus norvegicus) (UniProt P29276+P25099+P30543). The test is described as follows: Relative affinities for Adenosine A2 and Adenosine A1 receptors. The format is protein assay.
For test [7], the target named is T3, Adenosine receptor A1 (Rattus norvegicus). The test is described as follows: Percentage inhibition of [125I]APNEA binding to adenosine A1 receptor from rat brain after 45 min incubation at 10 nM. The essentials: as §2
Test [8] deals with T5, Adenosine A2 receptor (Rattus norvegicus, UniProt P29276+P30543). Put plainly: Inhibition of [3H]N-ethyladenosine-5'-uronamide binding to Adenosine A2 receptor of rat striatal membrane.
The target of test [9] is T2, Adenosine receptor A1. The test is described as follows: Affinity for adenosine A1 receptor using [3H]-N6 -(phenylisopropyl)-adenosine (R)-[3H]-PIA in rat brain. The format is tissue-based. The essentials: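 Rat cerebral cortex membranes were incubated with 1 nM (R)-[3H]PIA and a range of competitor concentrations. Each point was run in triplicate, in at least three separate experiments.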

The target of test [10] is T5, Adenosine A2 receptor. The test is described as follows: Inhibitory affinity for adenosine A2 receptor using [3H]N-ethyladenosine-5'-uronamide. The format is protein assay.
Test [11] deals with T4, Adenosine receptors; A1 & A2 (Rattus norvegicus). Put plainly: Selectivity ratio between Ki for adenosine A2 and A1 receptors. The format is protein assay.
For test [12], the target named is T3, Adenosine receptor A1 (Rattus norvegicus). Described as §1. The essentials:
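Rat cerebral cortex membranes, pretreated with adenosine deaminase (0.5 unit/mL, 20 min, 37 °C), incubated with ligand 45 min at 37 °C. Washed three times in Tris/MgCl2/EDTA buffer pH 8.26 with 0.02% Chaps, then 10⁻⁴ M IBMX 18 h at 25 °C to strip reversible ligand. Washed, deaminase-treated again, then 125I-APNEA saturation binding (0.1–2.5 nM; nonspecific 10⁻⁵ M R-PIA). Inhibition is relative to untreated membranes carried through the same steps.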
This is another data set of the same source.

Each structure is given as a SMILES string. Where only a bound is given, the exact number is not on record here.

`CCCn1c(=O)c2nc(-c3ccc(OCC(=O)NCC=O)cc3)[nH]c2n(CCC)c1=O`: the Ki at Adenosine receptor A1 [1] amounted to 3.17 nM; at Adenosine receptor A1 [2], 266 nM. In addition, the inhibition in [3] came to 0%.
In the case of `O=C(Cc1ccc(NC(=O)Cc2ccc(Nc3ncnc4c3ncn4C3O[C@H](CO)[C@@H](O)[C@H]3O)cc2)cc1)NCC/N=C(\S)Nc1cccc(N=C=S)c1` (stereo not given in full), the inhibition in [4] is 62%; in test [5], > 90%; in test [7], > 90%. Also, in test [6], the Ratio is 203. On Adenosine A2 receptor [8], this molecule registered a Ki of 176 nM.
On to `O=C(Cc1ccc(NC(=O)Cc2ccc(Nc3ncnc4c3ncn4C3O[C@H](CO)[C@@H](O)[C@H]3O)cc2)cc1)NCC/N=C(\S)Nc1ccc(S(=O)(=O)[O-])cc1.[Na+]` (stereo not given in full), for which the Ki was 51.1 nM at Adenosine receptor A1 [9] and 70 nM on Adenosine A2 receptor [10]. Moreover, the Ratio in test [11] was 1.37.
Turning to `O=C(Cc1ccc(NC(=O)Cc2ccc(Nc3ncnc4c3ncn4C3O[C@H](CO)[C@@H](O)[C@H]3O)cc2)cc1)NCC/N=C(\S)Nc1ccc(N=C=S)cc1` (stereo not given in full), the values for the inhibition in test [5], in test [7] and in [12] were > 80%, > 80% and 39%, respectively. This molecule returned a Ki on Adenosine A2 receptor [8] of 191 nM.

Source of the values: ChEMBL document CHEMBL1124458, “Electrophilic derivatives of purines as irreversible inhibitors of A1 adenosine receptors” (J Med Chem, 1989).
